In one test the test system is HeLa. The test can be described thus: Cytostatic activity against human HeLa cells after 3 days by coulter ZI particle counting analysis. The format is functional, cell-based. The conditions noted are these: 72 h. A digest of the protocol:
(§1)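 Cells seeded in 96-well plates and grown with or without serial dilutions of compound, 2 days for L1210 and 3 days for CEM and HeLa. IC50 taken as concentration inhibiting cell proliferation by 50%.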

A further test relates to L1210. Nature of the test: Cytostatic activity against mouse L1210 cells after 2 days by coulter ZI particle counting analysis. It is filed as functional, cell-based. The conditions noted are these: L1210, 48 h. A digest of the protocol: as §1
The subject of the next test is CCRF-CEM. Nature of the test: Cytostatic activity against human CEM cells after 3 days by coulter ZI particle counting analysis. To be noted: 72 h. It is filed as functional, cell-based. A digest of the protocol: as §1
Another test deals with Felid alphaherpesvirus 1. The test can be described thus: Antiviral activity against Feline herpesvirus infected in cat CRFK cells assessed as inhibition of virus-induced cytopathicity. It is filed as functional, organism-based. The conditions noted are these: Felid alphaherpesvirus 1, CRFK. A digest of the protocol:
(§2)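 Confluent monolayers (HEL for HSV-1 KOS and HSV-2 G; CRFK for feline herpes virus) in 96-well plates inoculated with 100 CCID50 of virus in presence of varying compound concentrations (100, 20, 4, … μM). Cytopathicity scored when complete in untreated infected controls; EC50 = concentration inhibiting virus-induced cytopathicity by 50%.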
For orientation: Protection from cytopathic effect is a common read-out in antiviral testing.

In a further test the test system is Human alphaherpesvirus 2. Nature of the test: Antiviral activity against Herpes simplex virus 2 G infected in human HEL cells assessed as inhibition of virus-induced cytopathicity. The format is functional, organism-based. The conditions noted are these: Human alphaherpesvirus 2, strain G. A digest of the protocol:
as §2

The next test deals with Human alphaherpesvirus 1. Nature of the test: Antiviral activity against Herpes simplex virus 1 KOS infected in human HEL cells assessed as inhibition of virus-induced cytopathicity. It is filed as functional, organism-based. The conditions noted are these: Human alphaherpesvirus 1, KOS. A digest of the protocol: as §2

Consider `CCOP(=O)(CCCn1cc(Cn2c(=O)n(C(=O)c3ccccc3)c(=O)c3ccccc32)nn1)OCC`, for which the values for the IC50 with HeLa, in the test on L1210 and in the test with CCRF-CEM were 129 µM, > 200 µM and 44 µM, respectively. The results for the EC50 in the test with Felid alphaherpesvirus 1, with Human alphaherpesvirus 2 and with Human alphaherpesvirus 1 were 24 µM, 17 µM and 17 µM, respectively.

With `CCOP(=O)(CCCn1cc(Cn2ccc(=O)n(C(=O)c3ccccc3)c2=O)nn1)OCC`, the IC50 in the test on HeLa, in the test on L1210 and with CCRF-CEM was > 200 µM each time. In addition, the EC50 with Felid alphaherpesvirus 1, in the test on Human alphaherpesvirus 2 and in the test with Human alphaherpesvirus 1 was > 200 µM throughout.

For `CCOP(=O)(CC(O)Cn1cc(Cn2ncc(=O)[nH]c2=O)nn1)OCC` (configuration not stated), the IC50 in the test with HeLa, with L1210 and in the test on CCRF-CEM was > 200 µM throughout.

For the compound `CCOP(=O)(CCCn1cc(Cn2ccccc2=O)nn1)OCC`, the IC50 in the test with HeLa, with L1210 and with CCRF-CEM was > 200 µM in each case.

Consider `Cn1c(=O)c2c(nc(Cl)n2Cc2cn(CCCP(=O)(O)O)nn2)n(C)c1=O`, for which the IC50 with HeLa, in the test on L1210 and in the test with CCRF-CEM was > 200 µM throughout.

With `CCOP(=O)(OCC)C(O)Cn1cc(Cn2cnc3c2c(=O)n(C)c(=O)n3C)nn1` (configuration not stated), the IC50 in the test on HeLa, in the test with L1210 and in the test on CCRF-CEM was > 200 µM in each case.

Consider `CCOP(=O)(Cn1cc(Cn2ccccc2=O)nn1)OCC`, for which the IC50 in the test with HeLa, in the test on L1210 and in the test on CCRF-CEM was > 200 µM throughout.

Regarding `CCOP(=O)(CCn1cc(Cn2ncc(=O)[nH]c2=O)nn1)OCC`, the IC50 in the test with HeLa, with L1210 and in the test on CCRF-CEM was > 200 µM in each case.

On to `CCOP(=O)(OCC)C(O)CCn1cc(Cn2cnc3c2c(=O)n(C)c(=O)n3C)nn1` (configuration not stated), for which the IC50 in the test with HeLa, in the test with L1210 and in the test with CCRF-CEM was > 200 µM in each case.

In the case of `CCOP(=O)(OCC)C(O)Cn1cc(Cn2cc(C(C)=O)c3ccccc32)nn1` (configuration not stated), the IC50 (in general, the concentration that gives 50% inhibition) is > 200 µM in the test with HeLa, > 200 µM in the test on L1210 and 21 µM in the test with CCRF-CEM.

Regarding `CCOP(=O)(OCC)C(O)CCn1cc(Cn2ccc(=O)[nH]c2=O)nn1` (configuration not stated), the IC50 in the test on HeLa, with L1210 and in the test on CCRF-CEM was > 200 µM each time.

`CCOP(=O)(OCC)C(O)Cn1cc(Cn2cnc3cc(C)c(C)cc32)nn1` (configuration not stated): the IC50 in the test with HeLa, in the test on L1210 and with CCRF-CEM was > 200 µM throughout.

Regarding `CCOP(=O)(CCCCn1cc(Cn2cnc3c2c(=O)n(C)c(=O)n3C)nn1)OCC`, the IC50 with HeLa, with L1210 and with CCRF-CEM was > 200 µM each time.

For `CCOP(=O)(CCCCn1cc(Cn2cc(C)c(=O)[nH]c2=O)nn1)OCC`, the IC50 in the test with HeLa, in the test on L1210 and in the test on CCRF-CEM was > 200 µM in each case.

In the case of `CCOP(=O)(CCCCn1cc(Cn2ccc(=O)[nH]c2=O)nn1)OCC`, the IC50 with HeLa, in the test with L1210 and in the test with CCRF-CEM was > 200 µM throughout.

Regarding `CCOP(=O)(OCC)C(O)CCn1cc(Cn2cc(C(C)=O)c3ccccc32)nn1` (configuration not stated), the IC50 is > 200 µM in the test on HeLa, 124 µM in the test on L1210 and 100 µM in the test with CCRF-CEM.

With `CCOP(=O)(CCCn1cc(Cn2ncc(=O)[nH]c2=O)nn1)OCC`, the IC50 with HeLa, with L1210 and in the test with CCRF-CEM was > 200 µM each time.

(Values after ChEMBL document CHEMBL3085765, “The synthesis, antiviral, cytostatic and cytotoxic evaluation of a new series of acyclonucleotide analogues with a 1,2,3-triazole linker” (Eur J Med Chem, 2013).)
